Laboratory results reported in publication PMC11336475 (Heliyon, 2024).

Columns and labels:
[1] = DPPH radical scavenging assay; details: for Inhibition% ± SEM: DPPH, measured at 400 μM, 3 repetitions; for EC50: DPPH radical scavenging
In short: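 DPPH solution (110 μM) mixed with samples at various concentrations and kept in the dark for 30 min. Absorbance read at 517 nm. Percent inhibition and EC50 calculated from absorbance changes. Each concentration run in triplicate.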

[2] = biological target: tyrosinase enzyme (Agaricus bisporus, UniProt C7FF04); experiment: Kinetic study of tyrosinase inhibition; assay type: biochemical; details: Lineweaver-Burk plot, L-DOPA substrate; Km increased, Vmax constant
tyrosinase enzyme, sequence (C7FF04 2-392): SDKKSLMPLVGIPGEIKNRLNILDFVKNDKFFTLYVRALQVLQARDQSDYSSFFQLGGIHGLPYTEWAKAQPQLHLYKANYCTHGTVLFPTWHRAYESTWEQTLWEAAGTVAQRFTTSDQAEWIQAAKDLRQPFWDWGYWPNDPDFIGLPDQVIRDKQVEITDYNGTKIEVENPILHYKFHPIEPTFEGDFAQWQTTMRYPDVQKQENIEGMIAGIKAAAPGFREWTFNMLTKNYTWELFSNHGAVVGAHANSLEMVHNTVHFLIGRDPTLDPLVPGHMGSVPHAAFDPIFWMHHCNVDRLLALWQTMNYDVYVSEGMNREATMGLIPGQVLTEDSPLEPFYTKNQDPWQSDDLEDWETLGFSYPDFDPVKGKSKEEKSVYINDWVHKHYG

type of inhibition [2]	EC50 [1] [µM]	SMILES	Inhibition% ± SEM [1] [%]
		Cc1c(O)c(=O)ccn1-c1cccc(C(=O)N/N=C/c2ccc(O)c(O)c2)c1 [Compound 6a, (E)-N'-(3,4-dihydroxybenzylidene)-3-(3-hydroxy-2-methyl-4-oxopyridin-1(4H)-yl) benzohydrazide]	90.06 ± 3.75
competitive inhibitor		COc1cc(/C=N/NC(=O)c2cccc(-n3ccc(=O)c(O)c3C)c2)ccc1O [Compound 6b, (E)-3-(3-Hydroxy-2-methyl-4-oxopyridin-1(4H)-yl)-N'-(4-hydroxy-3-methoxybenzylidene)benzohydrazide]	84.64 ± 2.68
	> 400	COc1cccc(/C=N/NC(=O)c2cccc(-n3ccc(=O)c(O)c3C)c2)c1O [Compound 6c, (E)-3-(3-Hydroxy-2-methyl-4-oxopyridin-1(4H)-yl)-N'-(2-hydroxy-3-methoxybenzylidene) benzohydrazide]	48.06 ± 2.25
	> 400	COc1cc(OC)c(/C=N/NC(=O)c2cccc(-n3ccc(=O)c(O)c3C)c2)c(OC)c1 [Compound 6d, (E)-3-(3-Hydroxy-2-methyl-4-oxopyridin-1(4H)-yl)-N'-(2,4,6-trimethoxybenzylidene)benzohydrazide]	35.16 ± 1.37
	> 400	Cc1c(O)c(=O)ccn1-c1cccc(C(=O)N/N=C/c2ccccc2Br)c1 [Compound 6e, (E)-N'-(2-bromobenzylidene)-3-(3-hydroxy-2-methyl-4-oxopyridin-1(4H)-yl)benzohydrazide]	19.59 ± 1.76
	> 400	Cc1c(O)c(=O)ccn1-c1cccc(C(=O)N/N=C/c2ccccc2C(=O)O)c1 [Compound 6f, (E)-2-((2-(3-(3-Hydroxy-2-methyl-4-oxopyridin-1(4H)-yl)benzoyl) hydrazono)methyl) benzoic acid]	35.01 ± 5.71
	> 400	Cc1c(O)c(=O)ccn1-c1cccc(C(=O)N/N=C/c2cccc(Cl)c2)c1 [Compound 6g, (E)-N'-(3-chlorobenzylidene)-3-(3-hydroxy-2-methyl-4-oxopyridin-1(4H)-yl) benzohydrazide]	44.20 ± 2.41
	> 400	Cc1c(O)c(=O)ccn1-c1cccc(C(=O)NN=Cc2c(Cl)cccc2Cl)c1 [Compound 6h, N'-(2,6-dichlorobenzylidene)-3-(3-hydroxy-2-methyl-4-oxopyridin-1(4H)-yl)benzohydrazide]	44.55 ± 0.91
	174	Cc1c(O)c(=O)ccn1-c1cccc(C(=O)N/N=C/c2cc(Cl)ccc2[N+](=O)[O-])c1 [Compound 6i, (E)-N'-(5-chloro-2-nitrobenzylidene)-3-(3-hydroxy-2-methyl-4-oxopyridin-1(4H)-yl)benzohydrazide]	67.65 ± 0.85
		Cc1c(O)c(=O)ccn1-c1cccc(C(=O)N/N=C/Cc2ccccc2)c1 [Compound 6j, (E)-3-(3-Hydroxy-2-methyl-4-oxopyridin-1(4H)-yl)-N'-(2-phenylethylidene)benzohydrazide]	68.59 ± 1.14
	8.98 ± 0.05	O=c1c(O)c(-c2ccc(O)c(O)c2)oc2cc(O)cc(O)c12 [Quercetin, reference compound]	
